ChEMBL document CHEMBL1142180, “First characterization of fluoroquinolone resistance in Streptococcus suis” (2007)
In brackets after ≈: the same amount, converted by molar mass.

Columns and labels:
Type in all cases: functional
Streptococcus suis [1] = experiment: Antibacterial activity against Streptococcus suis BB1006 isolate after 24 hrs
Summary of the method: (§1)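 Broth microdilution MIC assay against S. suis collection strain or Spanish/South American swine clinical isolates, incubated at 37°C for 24 h; MIC reported in μg/ml.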

Streptococcus suis [2] = experiment: Antibacterial activity against Streptococcus suis BB1010 isolate after 24 hrs; summary of the method: as §1
Streptococcus suis [3] = experiment: Antibacterial activity against Streptococcus suis BB1013 isolate after 24 hrs; summary of the method: as §1
Streptococcus suis [4] = experiment: Antibacterial activity against Streptococcus suis BB1009 isolate after 24 hrs; summary of the method: as §1
Streptococcus suis [5] = experiment: Antibacterial activity against Streptococcus suis BB1001 isolate after 24 hrs; summary of the method: as §1
Streptococcus suis [6] = experiment: Antibacterial activity against Streptococcus suis BB1005 isolate after 24 hrs; summary of the method: as §1
Streptococcus suis [7] = experiment: Antibacterial activity against Streptococcus suis BB1002 isolate after 24 hrs; summary of the method: as §1
Streptococcus suis [8] = experiment: Antibacterial activity against Streptococcus suis BB1012 isolate after 24 hrs; summary of the method: as §1
Streptococcus suis [9] = experiment: Antibacterial activity against Streptococcus suis BB1003 isolate after 24 hrs; summary of the method: as §1
Streptococcus suis [10] = experiment: Antibacterial activity against Streptococcus suis BB1011 isolate after 24 hrs
Streptococcus suis [11] = experiment: Antibacterial activity against Streptococcus suis BB1014 isolate after 24 hrs; summary of the method: as §1
Streptococcus suis [12] = experiment: Antibacterial activity against Streptococcus suis BB1004 isolate after 24 hrs; summary of the method: as §1
Streptococcus suis [13] = experiment: Antibacterial activity against Streptococcus suis BB1017 isolate after 24 hrs; summary of the method: as §1
Streptococcus suis [14] = experiment: Antibacterial activity against Streptococcus suis BB1007 isolate after 24 hrs; summary of the method: as §1
Streptococcus suis [15] = experiment: Antibacterial activity against Streptococcus suis ATCC 43765 after 24 hrs; conditions: ATCC 43765, 24 h; summary of the method: as §1
Streptococcus suis [16] = experiment: Antibacterial activity against Streptococcus suis BB1008 isolate after 24 hrs; summary of the method: as §1
Streptococcus suis [17] = experiment: Antibacterial activity against Streptococcus suis BB1015 isolate after 24 hrs; summary of the method: as §1
Streptococcus suis [18] = experiment: Antibacterial activity against Streptococcus suis BB1016 isolate after 24 hrs; summary of the method: as §1
Streptococcus suis [19] = experiment: Antibacterial activity against Streptococcus suis BB1005 isolate in presence of 10 ug/ml reserpine after 24 hrs; summary of the method: as §1
Streptococcus suis [20] = experiment: Antibacterial activity against Streptococcus suis BB1004 isolate in presence of 10 ug/ml reserpine after 24 hrs; summary of the method: as §1
Streptococcus suis [21] = experiment: Antibacterial activity against Streptococcus suis BB1002 isolate in presence of 10 ug/ml reserpine after 24 hrs; summary of the method: as §1
Streptococcus suis [22] = experiment: Antibacterial activity against Streptococcus suis BB1012 isolate in presence of 10 ug/ml reserpine after 24 hrs
Summary of the method: (§2)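 Clinical swine S. suis isolates; MIC by microdilution, 37°C for 24 h, ciprofloxacin tested with reserpine added; MIC reported in μg/ml.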

Streptococcus suis [23] = experiment: Antibacterial activity against Streptococcus suis BB1003 isolate in presence of 10 ug/ml reserpine after 24 hrs; summary of the method: as §1
Streptococcus suis [24] = experiment: Antibacterial activity against Streptococcus suis BB1016 isolate in presence of 10 ug/ml reserpine after 24 hrs; summary of the method: as §2
Streptococcus suis [25] = experiment: Antibacterial activity against Streptococcus suis ATCC 43765 in presence of 10 ug/ml reserpine after 24 hrs; conditions: ATCC 43765, 24 h; summary of the method: as §1
Streptococcus suis [26] = experiment: Antibacterial activity against Streptococcus suis BB1006 isolate in presence of 10 ug/ml reserpine after 24 hrs; summary of the method: as §1
Streptococcus suis [27] = experiment: Antibacterial activity against Streptococcus suis BB1007 isolate in presence of 10 ug/ml reserpine after 24 hrs; summary of the method: as §1
Streptococcus suis [28] = experiment: Antibacterial activity against Streptococcus suis BB1008 isolate in presence of 10 ug/ml reserpine after 24 hrs; summary of the method: as §1
Streptococcus suis [29] = experiment: Antibacterial activity against Streptococcus suis BB1001 isolate in presence of 10 ug/ml reserpine after 24 hrs; summary of the method: as §1
Streptococcus suis [30] = experiment: Antibacterial activity against Streptococcus suis BB1011 isolate in presence of 10 ug/ml reserpine after 24 hrs; summary of the method: as §2
Streptococcus suis [31] = experiment: Antibacterial activity against Streptococcus suis BB1013 isolate in presence of 10 ug/ml reserpine after 24 hrs; summary of the method: as §2
Streptococcus suis [32] = experiment: Antibacterial activity against Streptococcus suis BB1010 isolate in presence of 10 ug/ml reserpine after 24 hrs; summary of the method: as §2
Streptococcus suis [33] = experiment: Antibacterial activity against Streptococcus suis BB1017 isolate in presence of 10 ug/ml reserpine after 24 hrs; summary of the method: as §2
Streptococcus suis [34] = experiment: Antibacterial activity against Streptococcus suis BB1014 isolate in presence of 10 ug/ml reserpine after 24 hrs; summary of the method: as §2
Streptococcus suis [35] = experiment: Antibacterial activity against Streptococcus suis BB1009 isolate in presence of 10 ug/ml reserpine after 24 hrs; summary of the method: as §2
Streptococcus suis [36] = experiment: Antibacterial activity against Streptococcus suis BB1015 isolate in presence of 10 ug/ml reserpine after 24 hrs; summary of the method: as §2

Structure (SMILES) | MIC (Streptococcus suis [1]) | MIC (Streptococcus suis [2]) | MIC (Streptococcus suis [3]) | MIC (Streptococcus suis [4]) | MIC (Streptococcus suis [5]) | MIC (Streptococcus suis [6]) | MIC (Streptococcus suis [7]) | MIC (Streptococcus suis [8]) | MIC (Streptococcus suis [9]) | MIC (Streptococcus suis [10]) | MIC (Streptococcus suis [11]) | MIC (Streptococcus suis [12]) | MIC (Streptococcus suis [13]) | MIC (Streptococcus suis [14]) | MIC (Streptococcus suis [15]) | MIC (Streptococcus suis [16]) | MIC (Streptococcus suis [17]) | MIC (Streptococcus suis [18]) | other results
CCn1cc(C(=O)O)c(=O)c2cc(F)c(N3CCNCC3)cc21 [NORFLOXACIN] | 32 µg/mL (≈ 100 µM) | > 64 µg/mL | > 64 µg/mL | 32 µg/mL (≈ 100 µM) | 2 µg/mL (≈ 6.26 µM) | 4 µg/mL (≈ 12.5 µM) | 2 µg/mL (≈ 6.26 µM) | > 64 µg/mL | 4 µg/mL (≈ 12.5 µM) | 32 µg/mL (≈ 100 µM) | > 64 µg/mL | 2 µg/mL (≈ 6.26 µM) | > 64 µg/mL | 16 µg/mL (≈ 50.1 µM) | 4 µg/mL (≈ 12.5 µM) | > 64 µg/mL | > 64 µg/mL | > 64 µg/mL | 
O=C(O)c1cn(C2CC2)c2cc(N3CCNCC3)c(F)cc2c1=O [CIPROFLOXACIN] | 2 µg/mL (≈ 6.04 µM) | 32 µg/mL (≈ 96.6 µM) | 64 µg/mL (≈ 193 µM) | 32 µg/mL (≈ 96.6 µM) | 0.5 µg/mL (≈ 1.51 µM) | 0.5 µg/mL (≈ 1.51 µM) | 0.5 µg/mL (≈ 1.51 µM) | 32 µg/mL (≈ 96.6 µM) | 0.5 µg/mL (≈ 1.51 µM) | 16 µg/mL (≈ 48.3 µM) | 64 µg/mL (≈ 193 µM) | 0.5 µg/mL (≈ 1.51 µM) | 64 µg/mL (≈ 193 µM) |  | 0.5 µg/mL (≈ 1.51 µM) | 64 µg/mL (≈ 193 µM) | 32 µg/mL (≈ 96.6 µM) | 32 µg/mL (≈ 96.6 µM) | MIC (Streptococcus suis [19]): 0.5 µg/mL; MIC (Streptococcus suis [20]): 0.5 µg/mL; MIC (Streptococcus suis [21]): 0.5 µg/mL; MIC (Streptococcus suis [22]): 16 µg/mL; MIC (Streptococcus suis [23]): 0.5 µg/mL; MIC (Streptococcus suis [24]): 16 µg/mL; MIC (Streptococcus suis [25]): 0.5 µg/mL; MIC (Streptococcus suis [26]): 1 µg/mL; MIC (Streptococcus suis [27]): 4 µg/mL; MIC (Streptococcus suis [28]): 32 µg/mL; MIC (Streptococcus suis [29]): 0.5 µg/mL; MIC (Streptococcus suis [30]): 16 µg/mL; MIC (Streptococcus suis [31]): 16 µg/mL; MIC (Streptococcus suis [32]): 16 µg/mL; MIC (Streptococcus suis [33]): 16 µg/mL; MIC (Streptococcus suis [34]): 16 µg/mL; MIC (Streptococcus suis [35]): 16 µg/mL; MIC (Streptococcus suis [36]): 16 µg/mL
CCN1CCN(c2cc3c(cc2F)c(=O)c(C(=O)O)cn3C2CC2)CC1 [ENROFLOXACIN] | 1 µg/mL (≈ 2.78 µM) | 32 µg/mL (≈ 89 µM) | 8 µg/mL (≈ 22.3 µM) | 16 µg/mL (≈ 44.5 µM) | 0.5 µg/mL (≈ 1.39 µM) | 0.25 µg/mL (≈ 0.696 µM) | 0.5 µg/mL (≈ 1.39 µM) | 8 µg/mL (≈ 22.3 µM) | 0.5 µg/mL (≈ 1.39 µM) | 16 µg/mL (≈ 44.5 µM) | 16 µg/mL (≈ 44.5 µM) | 0.5 µg/mL (≈ 1.39 µM) | 16 µg/mL (≈ 44.5 µM) | 4 µg/mL (≈ 11.1 µM) | 0.5 µg/mL (≈ 1.39 µM) | 32 µg/mL (≈ 89 µM) | 16 µg/mL (≈ 44.5 µM) | 8 µg/mL (≈ 22.3 µM) | 
CCn1cc(C(=O)O)c(=O)c2ccc(C)nc21 [NALIDIXIC ACID] | > 64 µg/mL | > 64 µg/mL | > 64 µg/mL | > 64 µg/mL | > 64 µg/mL | > 64 µg/mL | > 64 µg/mL | > 64 µg/mL | > 64 µg/mL | > 64 µg/mL | > 64 µg/mL | > 64 µg/mL | > 64 µg/mL | > 64 µg/mL | > 64 µg/mL | > 64 µg/mL | > 64 µg/mL | > 64 µg/mL | 
C[C@H]1COc2c(N3CCN(C)CC3)c(F)cc3c(=O)c(C(=O)O)cn1c23.C[C@H]1COc2c(N3CCN(C)CC3)c(F)cc3c(=O)c(C(=O)O)cn1c23.O [LEVOFLOXACIN] | 1 µg/mL | 32 µg/mL | 16 µg/mL | 16 µg/mL | 1 µg/mL | 0.5 µg/mL | 1 µg/mL | 16 µg/mL | 0.5 µg/mL | 16 µg/mL | 32 µg/mL | 1 µg/mL | 64 µg/mL | 2 µg/mL | 1 µg/mL | 16 µg/mL | 16 µg/mL | 32 µg/mL | 
